Series [1] addresses Calcium/calmodulin-dependent protein kinase type 1B (Homo sapiens) (UniProt Q6P2M8). In words: Inhibition of recombinant full length human CAMKIbeta at 1 uM using KKLRRTLSFAEP as substrate incubated for 40 mins in presence of [gamma-33P]-ATP by scintillation counting method relative to control. In outline:
(§1)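 Kinase panel profiling at 1 μM performed by Eurofins KinaseProfiler; percent inhibition reported as mean of two independent experiments.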

The target in series [2] is Serine/threonine-protein kinase 32A (Homo sapiens) (UniProt Q8WU08). In words: Inhibition of recombinant human full length STK32A at 1 uM using casein as substrate incubated for 40 mins in presence of [gamma-33P]-ATP by scintillation counting method relative to control. In outline: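 Single-point inhibition at 1 uM measured in a commercial kinase profiling panel (KinaseProfiler); each value is the mean of two independent experiments.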

Series [3] concerns the target Inhibitor of nuclear factor kappa-B kinase subunit beta (Homo sapiens) (UniProt O14920). In words: Inhibition of recombinant human full length IKKbeta at 1 uM using peptide as substrate incubated for 40 mins in presence of [gamma-33P]-ATP by scintillation counting method relative to control.
Series [4] has as its target Tau-tubulin kinase 1 (Homo sapiens) (UniProt Q5TCY1). In words: Inhibition of recombinant human TTBK1 (1 to 479 residues) at 1 uM using casein as substrate incubated for 40 mins in presence of [gamma-33P]-ATP by scintillation counting method relative to control. In outline: (§2)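 Tested at a single 1 uM in an outsourced commercial kinase-profiling panel, read as percent inhibition. Each value is the mean of two independent experiments.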

The target of series [5] is Cyclin-dependent kinase 1/cyclin B1 (Homo sapiens, UniProt P06493). In words: Inhibition of recombinant human full length CDK1/CyclinB using histone H1 as substrate incubated for 40 mins in presence of [gamma-33P]-ATP by scintillation counting method. It is filed as protein-complex assay.
In series [6] the test system is Platelet-derived growth factor receptor alpha (Homo sapiens), P16234 [V561D]. Description: Inhibition of recombinant human PDGFRalpha V561D mutant (550 to end residues) at 1 uM using GGMEDIYFEFMGGKKK as substrate incubated for 40 mins in presence of [gamma-33P]-ATP by scintillation counting method relative to control. In outline:
as §2

The nature of series [7]: Toxicity in BALB/c mouse assessed as effect on blood parameter by measuring RBC content at 40 mg/kg, po administered once two days for 4 times by hematology analyzer. As to conditions: in vivo.
The target of series [8] is Casein kinase 2 (Homo sapiens) (UniProt P67870+P68400+P19784+Q8NEV1). In words: Inhibition of recombinant full length human CK2 expressed in insect Sf21 cells at 1 uM using CK2 substrate peptide as substrate incubated for 40 mins in presence of [gamma-33P]-ATP by scintillation counting method relative to control. In outline:
as §1

Series [9] addresses Casein kinase II subunit alpha' (Homo sapiens) (UniProt P19784). Description: Inhibition of recombinant human full length CK2alpha2 at 1 uM using RRRDDDSDDD as substrate incubated for 40 mins in presence of [gamma-33P]-ATP by scintillation counting method relative to control.
Series [10] has as its target Aurora kinase C (Homo sapiens) (UniProt Q9UQB9). Description: Inhibition of recombinant human Aurora-C (35 to end residues) at 1 uM using AKRRRLSSLRA as substrate incubated for 40 mins in presence of [gamma-33P]-ATP by scintillation counting method relative to control. The method in brief: as §1
Series [11] has as its target Serine/threonine-protein kinase Nek6 (Homo sapiens) (UniProt Q9HC98). Description: Inhibition of recombinant human NEK6 (2 to end residues) at 1 uM using FLAKSFGSPNRAYKK as substrate incubated for 40 mins in presence of [gamma-33P]-ATP by scintillation counting method relative to control.
In series [12] the test system is MDA-MB-231. Description: Inhibition of colony formation in human MDA-MB-231 cells at 20 to 40 nM incubated for 5 days by crystal violet staining based light microscopy. Type of series: functional, cell-based. In outline:
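4 × 10^3 cells per well were cultured with graded concentrations for 5 days. Cells were then fixed with 20% methanol, stained with 0.5% crystal violet and photographed by light microscopy.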

For series [13], the target named is Protein kinase C beta type (Homo sapiens) (UniProt P05771). In words: Inhibition of recombinant human PKCbeta2 (2 to end residues) at 1 uM using histone H1 as substrate incubated for 40 mins in presence of [gamma-33P]-ATP by scintillation counting method relative to control.
Series [14] addresses Serine/threonine-protein kinase SIK2 (Homo sapiens) (UniProt Q9H0K1). Description: Inhibition of recombinant human SIK2 (1 to 276 residues) at 1 uM using KKKVSRSGLYRSPSMPENLNRPR as substrate incubated for 40 mins in presence of [gamma-33P]-ATP by scintillation counting method relative to control.
Series [15] is filed under the species Homo sapiens. Description: Inhibition of recombinant human full length PI3K p110alpha/p65alpha (1 to 571 residues) at 1 uM using phosphatidylinositol 4,5-bisphosphate as substrate incubated for 40 mins in presence of [gamma-33P]-ATP by scintillation counting method relative to control.
Series [16] relates to Serine/threonine-protein kinase B-raf (Homo sapiens), P15056 [V600E]. Description: Inhibition of recombinant human BRAF V599E mutant (416 to end residues) at 1 uM using myelin as substrate incubated for 40 mins in presence of [gamma-33P]-ATP by scintillation counting method relative to control. In outline: as §1
Series [17] has as its system MDA-MB-231. Description: Induction of cell cycle arrest in human MDA-MB-231 cells assessed as decrease in accumulation in S phase at 20 to 40 nM incubated for 36 hrs by propidium iodide staining based flow cytometry. It is filed as functional. The method in brief:
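Cells were treated with graded concentrations for 36 h, then fixed overnight in 70% ice-cold ethanol at 4°C and resuspended in PBS. Staining used 50 µg/ml PI plus 5 µg/ml RNase at 37°C for 30 min. DNA content was analysed by FACS to give G0/G1, S and G2/M fractions.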
(In general: Flow cytometry measures light scatter and fluorescence of single cells or particles in a stream.)

In series [18] the test system is SiHa. In words: Antitumor activity against human SiHa cells xenografted in NOD/SCID BALB/c mouse assessed as tumor growth inhibition at 10 to 40 mg/kg, po administered for 21 days. It is filed as functional, organism-based.
Series [19] has as its target Serine/threonine-protein kinase PAK 3 (Homo sapiens) (UniProt O75914). Description: Inhibition of recombinant human full length PAK3 at 1 uM using RRRLSFAEPG as substrate incubated for 40 mins in presence of [gamma-33P]-ATP by scintillation counting method relative to control. The method in brief: as §2
Series [20] deals with Serine/threonine-protein kinase Chk2 (Homo sapiens) (UniProt O96017). In words: Inhibition of recombinant human CHK2 (5 to end residues) at 1 uM using KKKVSRSGLYRSP as substrate incubated for 40 mins in presence of [gamma-33P]-ATP by scintillation counting method relative to control. In outline:
as §1

Series [21] concerns T47D. In words: Inhibition of colony formation in human T47D cells at 40 nM incubated for 5 days by crystal violet staining based light microscopy. Type of series: functional, cell-based. The method in brief: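 MDA-MB-231, T-47D, SiHa and HeLa cells seeded at 4×10^3/well and cultured with varying concentrations of drug or vehicle for 5 days. Fixed in 20% methanol, stained with 0.5% crystal violet, photographed under light microscopy. DMEM (T-47D) with 10% FBS, 37°C, 5% CO2.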

Structures are written as SMILES. Calls of active or inactive are those of the source. No cut-off for these calls is given here.

Sequence of Protein kinase C beta type (Homo sapiens) (P05771 2-671 limits assumed): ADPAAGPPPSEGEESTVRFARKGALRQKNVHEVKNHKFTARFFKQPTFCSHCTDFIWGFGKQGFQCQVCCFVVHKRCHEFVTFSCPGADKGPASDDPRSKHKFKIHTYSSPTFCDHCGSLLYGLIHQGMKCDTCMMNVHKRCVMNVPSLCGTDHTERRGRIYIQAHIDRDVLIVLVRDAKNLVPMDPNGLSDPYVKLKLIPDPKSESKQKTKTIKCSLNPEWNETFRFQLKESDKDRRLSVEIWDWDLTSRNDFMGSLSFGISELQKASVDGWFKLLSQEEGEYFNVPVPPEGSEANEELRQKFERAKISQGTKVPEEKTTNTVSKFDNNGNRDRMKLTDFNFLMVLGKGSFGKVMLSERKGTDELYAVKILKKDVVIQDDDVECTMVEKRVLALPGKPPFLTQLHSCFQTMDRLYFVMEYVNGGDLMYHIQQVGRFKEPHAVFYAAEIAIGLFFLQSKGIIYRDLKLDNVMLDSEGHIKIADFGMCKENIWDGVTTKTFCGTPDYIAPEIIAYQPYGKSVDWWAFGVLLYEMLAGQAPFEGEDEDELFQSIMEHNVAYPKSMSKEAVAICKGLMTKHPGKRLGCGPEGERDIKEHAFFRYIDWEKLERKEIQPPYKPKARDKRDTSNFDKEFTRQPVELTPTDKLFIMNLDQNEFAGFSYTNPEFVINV
Sequence of Aurora kinase C (Homo sapiens) (Q9UQB9 whole entry): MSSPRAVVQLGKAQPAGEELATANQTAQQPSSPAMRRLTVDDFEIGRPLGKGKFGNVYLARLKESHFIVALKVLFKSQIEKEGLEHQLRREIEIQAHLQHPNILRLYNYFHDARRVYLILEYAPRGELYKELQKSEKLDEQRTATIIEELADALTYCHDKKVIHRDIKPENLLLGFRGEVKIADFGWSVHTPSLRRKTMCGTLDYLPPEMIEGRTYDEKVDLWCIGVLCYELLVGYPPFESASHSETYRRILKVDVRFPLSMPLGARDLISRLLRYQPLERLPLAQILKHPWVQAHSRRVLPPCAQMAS
Sequence of Serine/threonine-protein kinase B-raf (Homo sapiens), P15056 [V600E] (P15056 whole entry V600E): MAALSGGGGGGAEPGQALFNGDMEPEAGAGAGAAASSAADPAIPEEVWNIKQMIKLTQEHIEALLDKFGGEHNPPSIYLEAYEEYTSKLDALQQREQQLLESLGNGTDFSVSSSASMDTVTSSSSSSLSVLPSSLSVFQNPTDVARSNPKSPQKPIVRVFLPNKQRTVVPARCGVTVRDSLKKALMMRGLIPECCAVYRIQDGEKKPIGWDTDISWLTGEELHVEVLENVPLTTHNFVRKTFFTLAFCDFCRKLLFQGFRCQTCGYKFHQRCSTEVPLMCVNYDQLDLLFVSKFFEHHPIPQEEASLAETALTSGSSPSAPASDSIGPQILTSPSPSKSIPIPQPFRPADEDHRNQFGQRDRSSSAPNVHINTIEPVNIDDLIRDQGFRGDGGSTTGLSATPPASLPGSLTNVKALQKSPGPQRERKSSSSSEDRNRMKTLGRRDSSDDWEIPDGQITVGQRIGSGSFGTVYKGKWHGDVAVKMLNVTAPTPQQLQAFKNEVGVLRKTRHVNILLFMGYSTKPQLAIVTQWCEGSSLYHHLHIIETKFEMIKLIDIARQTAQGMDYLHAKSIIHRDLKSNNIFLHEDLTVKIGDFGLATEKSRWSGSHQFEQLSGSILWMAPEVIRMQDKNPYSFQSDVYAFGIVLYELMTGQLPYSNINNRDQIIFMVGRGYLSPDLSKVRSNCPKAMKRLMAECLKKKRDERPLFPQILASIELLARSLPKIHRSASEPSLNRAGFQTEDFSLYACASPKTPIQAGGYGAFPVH
Sequence of Serine/threonine-protein kinase PAK 3 (Homo sapiens) (O75914 whole entry, looked up): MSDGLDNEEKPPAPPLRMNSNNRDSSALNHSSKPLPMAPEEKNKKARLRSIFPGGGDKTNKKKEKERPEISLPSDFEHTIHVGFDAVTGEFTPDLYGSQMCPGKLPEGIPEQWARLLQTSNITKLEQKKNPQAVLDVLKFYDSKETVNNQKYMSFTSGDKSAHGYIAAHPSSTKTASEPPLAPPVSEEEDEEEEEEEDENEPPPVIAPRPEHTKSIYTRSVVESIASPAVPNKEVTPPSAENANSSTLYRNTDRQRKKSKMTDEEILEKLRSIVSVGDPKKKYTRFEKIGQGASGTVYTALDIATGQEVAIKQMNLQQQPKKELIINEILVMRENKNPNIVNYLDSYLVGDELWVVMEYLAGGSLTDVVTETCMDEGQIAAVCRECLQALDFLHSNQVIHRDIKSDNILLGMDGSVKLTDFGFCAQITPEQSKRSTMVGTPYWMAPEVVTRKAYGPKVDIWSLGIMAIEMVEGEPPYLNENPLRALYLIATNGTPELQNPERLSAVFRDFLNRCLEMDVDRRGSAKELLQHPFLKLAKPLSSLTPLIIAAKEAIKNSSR
Sequence of Platelet-derived growth factor receptor alpha (Homo sapiens), P16234 [V561D] (P16234 whole entry V561D): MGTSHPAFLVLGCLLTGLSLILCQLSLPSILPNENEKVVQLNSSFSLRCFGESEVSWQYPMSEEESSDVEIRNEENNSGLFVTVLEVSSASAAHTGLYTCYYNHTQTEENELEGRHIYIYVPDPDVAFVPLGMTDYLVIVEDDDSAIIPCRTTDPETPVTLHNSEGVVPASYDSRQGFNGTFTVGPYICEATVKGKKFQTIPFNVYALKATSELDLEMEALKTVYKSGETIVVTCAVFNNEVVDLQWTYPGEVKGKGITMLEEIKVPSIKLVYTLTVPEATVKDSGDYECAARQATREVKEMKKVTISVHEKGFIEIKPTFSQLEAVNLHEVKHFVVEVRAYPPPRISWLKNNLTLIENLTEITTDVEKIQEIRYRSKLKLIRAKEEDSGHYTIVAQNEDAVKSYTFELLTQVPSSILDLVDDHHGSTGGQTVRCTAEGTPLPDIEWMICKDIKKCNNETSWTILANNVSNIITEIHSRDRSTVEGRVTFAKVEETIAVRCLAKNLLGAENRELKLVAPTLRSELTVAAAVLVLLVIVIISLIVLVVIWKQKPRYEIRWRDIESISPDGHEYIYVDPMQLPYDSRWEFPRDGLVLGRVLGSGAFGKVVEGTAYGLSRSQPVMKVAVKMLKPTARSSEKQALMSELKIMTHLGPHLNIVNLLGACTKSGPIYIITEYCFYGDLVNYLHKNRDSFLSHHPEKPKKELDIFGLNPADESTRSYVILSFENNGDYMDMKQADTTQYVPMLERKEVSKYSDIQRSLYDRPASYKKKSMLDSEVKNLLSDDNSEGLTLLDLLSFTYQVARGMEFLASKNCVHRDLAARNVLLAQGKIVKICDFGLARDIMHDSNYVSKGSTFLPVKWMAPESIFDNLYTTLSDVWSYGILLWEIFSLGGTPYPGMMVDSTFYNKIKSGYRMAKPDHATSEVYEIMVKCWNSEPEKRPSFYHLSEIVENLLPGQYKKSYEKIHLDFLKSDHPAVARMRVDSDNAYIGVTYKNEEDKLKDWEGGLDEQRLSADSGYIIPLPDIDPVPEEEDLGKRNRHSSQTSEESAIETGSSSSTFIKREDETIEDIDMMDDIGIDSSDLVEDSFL
Sequence of Tau-tubulin kinase 1 (Homo sapiens) (Q5TCY1 whole entry, the tested form may be a part): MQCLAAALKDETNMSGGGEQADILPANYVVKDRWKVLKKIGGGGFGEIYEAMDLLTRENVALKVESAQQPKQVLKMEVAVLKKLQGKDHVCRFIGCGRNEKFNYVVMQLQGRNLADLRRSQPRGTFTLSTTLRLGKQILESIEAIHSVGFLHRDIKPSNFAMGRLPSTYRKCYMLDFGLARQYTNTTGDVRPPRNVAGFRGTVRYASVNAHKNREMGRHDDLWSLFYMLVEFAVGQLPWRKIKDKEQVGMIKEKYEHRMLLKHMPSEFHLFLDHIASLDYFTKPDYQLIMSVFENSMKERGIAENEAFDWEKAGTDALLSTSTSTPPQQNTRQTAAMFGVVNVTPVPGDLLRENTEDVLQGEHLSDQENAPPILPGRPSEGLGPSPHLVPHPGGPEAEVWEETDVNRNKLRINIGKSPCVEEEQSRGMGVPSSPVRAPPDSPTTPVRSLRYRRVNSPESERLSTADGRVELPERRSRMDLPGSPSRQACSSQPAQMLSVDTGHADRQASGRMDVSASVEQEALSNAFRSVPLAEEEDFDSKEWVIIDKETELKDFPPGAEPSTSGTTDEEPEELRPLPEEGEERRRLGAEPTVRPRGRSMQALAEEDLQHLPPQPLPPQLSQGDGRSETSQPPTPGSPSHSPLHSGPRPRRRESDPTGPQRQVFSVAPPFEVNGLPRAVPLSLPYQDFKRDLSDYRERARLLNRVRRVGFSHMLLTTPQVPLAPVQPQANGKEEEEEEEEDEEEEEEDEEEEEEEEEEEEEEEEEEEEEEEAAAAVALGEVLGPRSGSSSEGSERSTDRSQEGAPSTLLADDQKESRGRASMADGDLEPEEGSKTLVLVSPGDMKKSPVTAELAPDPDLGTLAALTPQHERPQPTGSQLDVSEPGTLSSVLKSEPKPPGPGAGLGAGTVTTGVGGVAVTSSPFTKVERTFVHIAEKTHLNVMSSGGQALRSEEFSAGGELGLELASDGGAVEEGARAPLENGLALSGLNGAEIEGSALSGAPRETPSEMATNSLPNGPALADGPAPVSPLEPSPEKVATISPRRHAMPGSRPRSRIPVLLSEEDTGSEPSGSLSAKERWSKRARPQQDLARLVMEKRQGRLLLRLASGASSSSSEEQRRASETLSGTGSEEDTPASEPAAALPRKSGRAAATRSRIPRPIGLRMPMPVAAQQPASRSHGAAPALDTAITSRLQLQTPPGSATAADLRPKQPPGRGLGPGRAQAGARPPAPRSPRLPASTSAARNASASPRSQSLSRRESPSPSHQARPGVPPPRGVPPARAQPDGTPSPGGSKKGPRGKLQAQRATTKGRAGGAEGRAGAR
Sequence of Calcium/calmodulin-dependent protein kinase type 1B (Homo sapiens) (Q6P2M8 whole entry): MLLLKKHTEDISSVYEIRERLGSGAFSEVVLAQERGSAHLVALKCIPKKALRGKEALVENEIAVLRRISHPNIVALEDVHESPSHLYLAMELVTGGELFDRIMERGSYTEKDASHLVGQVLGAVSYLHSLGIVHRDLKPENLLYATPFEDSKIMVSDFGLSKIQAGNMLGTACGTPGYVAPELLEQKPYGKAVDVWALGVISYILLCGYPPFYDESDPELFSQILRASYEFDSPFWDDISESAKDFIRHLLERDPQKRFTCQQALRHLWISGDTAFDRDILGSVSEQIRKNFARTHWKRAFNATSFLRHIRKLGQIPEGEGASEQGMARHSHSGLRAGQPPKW

`Cc1ccc(NC(=O)C2(C(=O)Nc3ccc(Nc4ncc(F)c(-c5cc(F)c6nc(C)n(C(C)C)c6c5)n4)cc3)CC2)cc1`: the inhibition in series [1] came out at 8%; in [2], 0%; in [3], 11%; in [4], 0%; in series [6], 70%; in series [8] it was 56%. The inhibition was determined as 72% in series [9]; 9% in series [10]; 2% in series [11]; 47% in series [13]; 43% in series [14]; 6% in series [15]. Further, the inhibition in series [16] worked out at 45%; in [19], 0%; in series [20] it was 22%. Further, the IC50 in [5] stood at 247 nM. The Activity entry in series [7] was “Non-Toxic”. In addition, the inhibition entry in series [12] was “Active”. The result in series [17] was Active. The TGI entry in [18] is “Active”.
Regarding `COc1cc2nccc(Oc3ccc(NC(=O)C4(C(=O)Nc5ccc(F)cc5)CC4)cc3)c2cc1OC` [CABOZANTINIB], the inhibition result in [21] was “Active”.

As a reminder, the inhibition is the drop in the measured response relative to a control, in per cent. In general, IC50 refers to the midpoint of a concentration-inhibition curve.

Source of the values: ChEMBL document CHEMBL4406821, “Novel dual inhibitors targeting CDK4 and VEGFR2 synergistically suppressed cancer progression and angiogenesis” (Eur J Med Chem, 2019).
